Source: the M2OR odorant receptor database

The compounds below were run against T1, OR5AC2 (Homo sapiens) (UniProt Q9NZP5). Conditions: stereoisomer not certain.
T1 sequence (whole entry): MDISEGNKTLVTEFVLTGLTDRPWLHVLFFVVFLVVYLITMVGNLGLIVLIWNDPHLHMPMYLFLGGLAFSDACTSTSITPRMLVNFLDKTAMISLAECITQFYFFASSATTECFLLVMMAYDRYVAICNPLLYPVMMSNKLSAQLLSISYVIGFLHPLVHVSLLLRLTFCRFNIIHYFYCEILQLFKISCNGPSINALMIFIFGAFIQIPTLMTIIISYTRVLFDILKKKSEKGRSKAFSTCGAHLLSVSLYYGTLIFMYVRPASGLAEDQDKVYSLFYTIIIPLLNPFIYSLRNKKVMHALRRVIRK
Procedure, shortened: (§1)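 Each entry records the cell line, G-protein, co-transfected protein and tags used. Methods varied with the source, often transient luciferase assays in mammalian cell lines. A receptor–molecule pair is called responsive (active) if the original authors judged its signal statistically different from baseline and non-responsive (inactive) otherwise.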

| Compound | odorant receptor agonist call |
| --- | --- |
| C=CCOC(=O)COCCC(C)C | inactive |
| CC1CC(C)(c2ccccc2)CO1 (stereo not given) | inactive |
| COc1ccc(C)cc1 | inactive |
| CC1=CCC2CC1C2(C)C (stereo not given) | inactive |
| CCC=C(C)C(O)CCCCC (stereo not given) | inactive |
| CCCCC1CCC(=O)O1 (stereo not given) | inactive |
| CCCCCC1COCCC1OC(C)=O (stereo not given) | inactive |
| C=CC(C)(O)CCC=C(C)CCC=C(C)C (stereo not given) | inactive |
| Cc1ccc(C(C)C)cc1O | inactive |
| CC(C)CCCC(C)(C)O | inactive |

What follows are compounds tested against T2, OR5AN1 (Homo sapiens) (UniProt Q8NGI8). Conditions: stereoisomer not certain.
T2 sequence (whole entry): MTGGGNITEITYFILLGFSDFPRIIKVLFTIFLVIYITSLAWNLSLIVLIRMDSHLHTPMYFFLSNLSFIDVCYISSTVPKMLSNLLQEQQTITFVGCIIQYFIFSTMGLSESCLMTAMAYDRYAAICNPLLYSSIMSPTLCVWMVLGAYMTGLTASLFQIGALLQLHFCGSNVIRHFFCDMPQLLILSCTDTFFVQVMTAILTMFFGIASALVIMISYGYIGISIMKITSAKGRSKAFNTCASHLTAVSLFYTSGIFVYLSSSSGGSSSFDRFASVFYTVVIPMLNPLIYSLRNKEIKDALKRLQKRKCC
Procedure, shortened: as §1

| Compound | odorant receptor agonist call |
| --- | --- |
| CCCCCCCCCCCCCC(C)=O | inactive |
| O=C1CCCCCCCCCC1 | inactive |
| C1CCCCCCCCCCCCCC1 | inactive |
| O=C1CCCCCC=CCCCCCCCCO1 | active |
| CCC(=O)OCC(C)(C)OC(C)C1CCCC(C)(C)C1 (stereo not given) | inactive |
| CC1CC=CCCCCCCCCCC(=O)C1 (stereo not given) | active |
| O=C1CCCCCCCCCCCCCC1 | active |
| CCCCCCCC(=O)CCCCCCC | inactive |
| O=C1CCCCCCCCC1 | inactive |
| O=C1C=CCCCCCCCCCCCCO1 | active |
| CC1CCCCCCCCCCCC(=O)C1 (stereo not given) | active |
| O=C1CCCCCCC=CCCCCCCC1 | active |
| CC1C(C)(C)C2=C(C(=O)CCC2)C1(C)C (stereo not given) | inactive |
| OC1CCCCCCCCCCCCCC1 | inactive |
| CC1CC=CCCCCCCCCC(=O)C1 (stereo not given) | active |
| O=C1CCCC=CCCCCCCCCCC1 | active |

These compounds were tested against T3, OR5B17 (Homo sapiens) (UniProt Q8NGF7). Conditions: stereoisomer not certain.
T3 sequence (whole entry): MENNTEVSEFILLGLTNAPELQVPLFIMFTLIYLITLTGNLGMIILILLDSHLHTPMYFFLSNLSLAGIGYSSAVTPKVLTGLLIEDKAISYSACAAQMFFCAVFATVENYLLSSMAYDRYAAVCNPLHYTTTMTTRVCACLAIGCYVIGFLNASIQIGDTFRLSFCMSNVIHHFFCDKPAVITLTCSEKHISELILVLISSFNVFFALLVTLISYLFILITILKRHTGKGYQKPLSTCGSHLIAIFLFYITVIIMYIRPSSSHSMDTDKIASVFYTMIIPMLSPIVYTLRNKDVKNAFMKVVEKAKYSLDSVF
Procedure, shortened: as §1

| Compound | odorant receptor agonist call |
| --- | --- |
| C=CCOC(=O)COCCC(C)C | inactive |
| CC1CC(C)(c2ccccc2)CO1 (stereo not given) | inactive |
| COc1ccc(C)cc1 | inactive |
| Cc1occc(=O)c1OC(=O)C(C)C | inactive |
| CC1=CCC2CC1C2(C)C (stereo not given) | inactive |
| CCC=C(C)C(O)CCCCC (stereo not given) | inactive |
| CCCCC1CCC(=O)O1 (stereo not given) | inactive |
| CCCCCC1COCCC1OC(C)=O (stereo not given) | inactive |
| CCCC(C)C(=O)OCC (stereo not given) | inactive |
| C=CC(C)(O)CCC=C(C)CCC=C(C)C (stereo not given) | inactive |
| CC=CC(=O)C1C(C)=CCCC1(C)C (stereo not given) | inactive |
| Cc1ccc(C(C)C)cc1O | inactive |
| CCOC(=O)CC1(C)OCCO1 | inactive |
| CC(C)CCCC(C)(C)O | inactive |
